Measured values published in ChEMBL document CHEMBL4364267, “Hydrogen sulfide donating ent-kaurane and spirolactone-type 6,7-seco-ent-kaurane derivatives: Design, synthesis and antiproliferative properties” (Eur J Med Chem, 2019).
The source made the active and inactive calls. The rule behind the calls is not given here.

Tests used:
Bel-7402 [1] = test: Induction of mitochondrial membrane potential loss in human Bel7402 cells assessed as cell population with intact mitochondrial membrane potential at 1.80 uM after 48 hrs by JC1 staining-based flow cytometry analysis (reference value: 98.67%); format: functional
Procedure, shortened: (§1)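 Bel-7402 cells in 6-well plates exposed for 48 h to 0, 0.45, 0.90 or 1.80 μM, DMSO as vehicle. Washed with PBS and stained with JC-1 at room temperature in the dark. Cells with collapsed membrane potential counted by flow cytometry.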

Bel-7402 [2] = test: Induction of apoptosis in human Bel7402 cells assessed as late apoptotic cells at 0.45 uM after 48 hrs by Annexin V-FITC/propidium iodide staining based flow cytometry (reference value: 0.68%); format: functional
Procedure, shortened: (§2)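 Bel-7402 cells in 6-well plates treated with 0, 0.45, 0.90 or 1.80 μM, washed twice with PBS and resuspended in annexin V binding buffer. Stained with annexin V-FITC and PI for 15 min at room temperature in the dark, then analysed by flow cytometry. Methods state 24 h exposure; the figure legend states 48 h.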

SGC-7901 = test: Antiproliferative activity against human SGC7901 cells assessed as reduction in cell viability after 72 hrs by MTT assay; format: functional, cell-based; settings: SGC-7901, 72 h
Procedure, shortened: (§3)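 MTT assay over 72 h, compounds at 64, 16, 4, 1, 0.25, 0.0625 and 0.015625 μM. MTT solution (5 mg/mL) and DMSO added afterwards, 10 min at room temperature, absorbance read at 490 nm. IC50 calculated as the mean ± SD of three independent experiments.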

Bel-7402 [3] = test: Cell cycle arrest in human Bel7402 cells assessed as accumulation of cells at G1 phase at 1.80 uM after 48 hrs by propidium iodide/RNase staining based flow cytometric analysis (reference value: 30.95%); format: functional
Bel-7402 [4] = test: Induction of apoptosis in human Bel7402 cells assessed as increase in cleaved caspase-3 expression at 0.90 to 1.80 uM after 48 hrs by Western blot analysis; format: functional, cell-based
Bel-7402 [5] = test: Antiproliferative activity against human Bel7402 cells assessed as reduction in cell viability after 72 hrs by MTT assay; format: functional, cell-based; settings: Bel-7402, 72 h; procedure, shortened: as §3
Bel-7402 [6] = test: Induction of mitochondrial membrane potential depolarization in human Bel7402 cells after 48 hrs by JC1 staining-based flow cytometry analysis; format: functional, cell-based; procedure, shortened: as §1
Bel-7402 [7] = test: Induction of morphological changes in human Bel7402 cells assessed as nuclear fragmentation at 0.45 to 1.80 uM after 48 hrs by Hoechst 33258 staining-based fluorescent microscopic analysis; format: functional, cell-based
Procedure, shortened: (§4)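 Bel-7402 cells cultured 24 h in 6-well plates at 37 °C, then exposed 48 h to 0, 0.45, 0.90 or 1.80 μM. Harvested by mild trypsinization and washed twice with PBS. Stained with Hoechst 33258 (2 mg/mL) for 15 min at room temperature in the dark, washed, and viewed by fluorescence microscopy.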

Bel-7402 [8] = test: Induction of apoptosis in human Bel7402 cells assessed as increase in cytochrome C expression at 0.90 to 1.80 uM after 48 hrs by Western blot analysis; format: functional, cell-based
Bel-7402 [9] = test: Induction of mitochondrial membrane potential loss in human Bel7402 cells assessed as cell population with intact mitochondrial membrane potential at 0.45 uM after 48 hrs by JC1 staining-based flow cytometry analysis (reference value: 98.67%); format: functional; procedure, shortened: as §1
[10] = Selectivity index, ratio of IC50 for human PBMC to IC50 for human Bel7402 cells after 72 hrs by MTT assay; format: toxicity; settings: PBMC versus Bel7402 cells, read-out: Ratio IC50
Bel-7402 [11] = test: Induction of apoptosis in human Bel7402 cells assessed as viable cells at 0.45 uM after 48 hrs by Annexin V-FITC/propidium iodide staining based flow cytometry (reference value: 97.22%); format: functional; settings: Bel-7402, 48 h, read-out: Activity; procedure, shortened: as §2
Bel-7402 [12] = test: Cell cycle arrest in human Bel7402 cells assessed as accumulation of cells at G1 phase after 48 hrs by propidium iodide/RNase staining based flow cytometric analysis; format: functional
Bel-7402 [13] = test: Induction of morphological changes in human Bel7402 cells assessed as chromatin shrinkage at 0.45 to 1.80 uM after 48 hrs by Hoechst 33258 staining-based fluorescent microscopic analysis; format: functional, cell-based; procedure, shortened: as §4
Bel-7402 [14] = test: Cell cycle arrest in human Bel7402 cells assessed as accumulation of cells at G1 phase at 0.45 uM after 48 hrs by propidium iodide/RNase staining based flow cytometric analysis (reference value: 30.95%); format: functional
[15] = Induction of H2S generation in PBS containing Na2S and MB+ cocktail in presence of TCEP/L-cysteine measured at 15 to 20 mins after 20 mins compound incubation by methylene blue dye based UV-Vis spectrophotometric method; format: functional
Procedure, shortened: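 Na2S standards (5–150 μM) in sodium phosphate buffer reacted 20 min at room temperature with methylene blue cocktail (FeCl3/HCl, N,N-dimethyl-1,4-phenylenediamine/HCl, Zn(OAc)2) to build a 670 nm calibration curve. Compounds from 40 mM THF stock added to phosphate buffer with 1 mM TCEP or L-cysteine. Aliquots taken into the cocktail at set times, incubated 20 min, read at 670 nm. Mean of three experiments.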

Bel-7402 [16] = test: Induction of apoptosis in human Bel7402 cells assessed as late apoptotic cells at 0.90 uM after 48 hrs by Annexin V-FITC/propidium iodide staining based flow cytometry (reference value: 0.68%); format: functional; procedure, shortened: as §2
Bel-7402 [17] = test: Induction of apoptosis in human Bel7402 cells assessed as necrotic cells at 0.90 uM after 48 hrs by Annexin V-FITC/propidium iodide staining based flow cytometry (reference value: 0.01%); format: functional; procedure, shortened: as §2
Bel-7402 [18] = test: Induction of apoptosis in human Bel7402 cells assessed as reduction in PARP expression at 0.45 to 1.80 uM after 48 hrs by Western blot analysis; format: functional, cell-based
Bel-7402 [19] = test: Induction of apoptosis in human Bel7402 cells assessed as early apoptotic cells at 0.45 uM after 48 hrs by Annexin V-FITC/propidium iodide staining based flow cytometry (reference value: 2.09%); format: functional; procedure, shortened: as §2
Bel-7402 [20] = test: Induction of apoptosis in human Bel7402 cells assessed as necrotic cells at 0.45 uM after 48 hrs by Annexin V-FITC/propidium iodide staining based flow cytometry (reference value: 0.01%); format: functional; procedure, shortened: as §2
Bel-7402 [21] = test: Induction of apoptosis in human Bel7402 cells assessed as early apoptotic cells at 1.80 uM after 48 hrs by Annexin V-FITC/propidium iodide staining based flow cytometry (reference value: 2.09%); format: functional; procedure, shortened: as §2
Bel-7402 [22] = test: Induction of apoptosis in human Bel7402 cells assessed as increase in Bax expression at 0.90 to 1.80 uM after 48 hrs by Western blot analysis; format: functional, cell-based
Bel-7402 [23] = test: Induction of mitochondrial membrane potential loss in human Bel7402 cells assessed as cell population with mitochondrial membrane potential collapse at 0.90 uM after 48 hrs by JC1 staining-based flow cytometry analysis (reference value: 1.28%); format: functional; procedure, shortened: as §1
A549 = test: Antiproliferative activity against human A549 cells assessed as reduction in cell viability after 72 hrs by MTT assay; format: functional, cell-based; settings: A549, 72 h; procedure, shortened: as §3
Bel-7402 [24] = test: Induction of mitochondrial membrane potential loss in human Bel7402 cells assessed as cell population with intact mitochondrial membrane potential at 0.90 uM after 48 hrs by JC1 staining-based flow cytometry analysis (reference value: 98.67%); format: functional; procedure, shortened: as §1

IC50 (SGC-7901): 4.36 µM
IC50 (Bel-7402 [5]): 0.88 µM
IC50 (A549): 5.21 µM
Structure (SMILES): C=C1C(=O)[C@@]23C(=O)OC[C@]4(C(=O)CCC(C)(C)[C@H]4C=O)[C@@H]2CC[C@@H]1[C@H]3OC(=O)CCCC(=O)Oc1ccc(-c2cc(=S)ss2)cc1
Activity (Bel-7402 [1]): 41.23%
Activity (Bel-7402 [2]): 7.73%
Activity (Bel-7402 [3]): 49.56%
Activity (Bel-7402 [4]): Active
Activity (Bel-7402 [6]): Dose-dependent effect
Activity (Bel-7402 [7]): Active
Activity (Bel-7402 [8]): Active
Activity (Bel-7402 [9]): 81.5%
selectivity ratio at 72 h [10]: 24
viability at 0.45 µM (Bel-7402 [11]): 82.2%
Activity (Bel-7402 [12]): Dose-dependent effect
Activity (Bel-7402 [13]): Active
Activity (Bel-7402 [14]): 37.37%
Activity [15]: Active
Activity (Bel-7402 [16]): 12.3%
Activity (Bel-7402 [17]): 0.06%
Activity (Bel-7402 [18]): Active
Activity (Bel-7402 [19]): 9.92%
Activity (Bel-7402 [20]): 0.11%
Activity (Bel-7402 [21]): 18.68%
Activity (Bel-7402 [22]): Active
Activity (Bel-7402 [23]): 30.96%
Activity (Bel-7402 [24]): 69.04%
